Measured values taken from ChEMBL document CHEMBL4422637, “Identification of dual role of piperazine-linked phenyl cyclopropyl methanone as positive allosteric modulator of 5-HT2C and negative allosteric modulator of 5-HT2B receptors” (Eur J Med Chem, 2019).
pEC50: −log10 of the molar value. The source made the active and inactive calls. The rule behind the calls is not given here.

Legend:
[1] = target: T1, 5-hydroxytryptamine receptor 2C (Homo sapiens) (UniProt P28335); assay: Positive allosteric modulation of 5HT2C receptor (unknown origin) expressed in HEK293 cells co-expressing NFAT-RE assessed as increase in serotonin-induced reponse at 10 uM after 6 to 12 hrs by Bright-Glo luciferase reporter gene assay relative to serotonin; type: cell-based
T1 sequence (whole entry): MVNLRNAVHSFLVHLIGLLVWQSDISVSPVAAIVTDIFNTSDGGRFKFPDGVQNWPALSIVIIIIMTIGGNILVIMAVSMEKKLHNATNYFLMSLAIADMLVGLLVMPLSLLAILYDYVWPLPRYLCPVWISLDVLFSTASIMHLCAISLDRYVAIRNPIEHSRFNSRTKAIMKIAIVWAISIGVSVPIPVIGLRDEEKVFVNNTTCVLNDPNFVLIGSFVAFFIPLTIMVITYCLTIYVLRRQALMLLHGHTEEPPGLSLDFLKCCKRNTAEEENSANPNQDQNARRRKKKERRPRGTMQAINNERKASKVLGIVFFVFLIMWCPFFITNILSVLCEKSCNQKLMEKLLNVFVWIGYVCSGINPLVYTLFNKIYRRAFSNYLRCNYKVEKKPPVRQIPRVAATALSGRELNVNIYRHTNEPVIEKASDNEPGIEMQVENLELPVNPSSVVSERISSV
In short: (§1)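 Transiently co-transfected HEK293T cells expressing 5-HT2A, 5-HT2B or 5-HT2C with NFAT-RE luciferase, 50,000 cells/well. Test compound added first at 10 µM, 1 µM or 100 nM, in triplicate. A 5-HT concentration-response (10 µM to 0.01 nM) followed, then 6-12 h incubation. Bright-Glo luminescence was fitted by non-linear regression, with Emax normalized to 5-HT alone (100%). n=3-4.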

[2] = target: T1, 5-hydroxytryptamine receptor 2C (Homo sapiens); assay: Agonist activity at 5HT2C receptor (unknown origin) expressed in HEK293 cells co-expressing NFAT-RE at 10 uM after 6 to 12 hrs by Bright-Glo luciferase reporter gene assay; type: cell-based
In short: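 Primary screen at 5-HT2C in transiently co-transfected HEK293T (receptor plus NFAT-RE luciferase plasmids, 50,000 cells/well). Compounds tested in triplicate at a final 10 µM in HEPES-buffered HBSS pH 7.4 and incubated 6-12 h. Luminescence read within 5 min of Bright-Glo (1 mg/ml final). Signal normalized to the 5-HT maximal response.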

[3] = target: T2, 5-hydroxytryptamine receptor 2A (Homo sapiens, UniProt P28223); assay: Positive allosteric modulation of 5HT2A receptor (unknown origin) expressed in HEK293 cells co-expressing NFAT-RE assessed as increase in serotonin-induced reponse after 6 to 12 hrs by Bright-Glo luciferase reporter gene assay; type: cell-based; in short: as §1
[4] = target: T3, 5-hydroxytryptamine receptor 2B (Homo sapiens, UniProt P41595); assay: Positive allosteric modulation of 5HT2B receptor (unknown origin) expressed in HEK293 cells co-expressing NFAT-RE assessed as increase in serotonin-induced reponse after 6 to 12 hrs by Bright-Glo luciferase reporter gene assay; type: cell-based; in short: as §1
[5] = target: T3, 5-hydroxytryptamine receptor 2B; assay: Positive allosteric modulation of 5HT2B receptor (unknown origin) expressed in HEK293 cells co-expressing NFAT-RE assessed as increase in serotonin-induced reponse at 10 uM after 6 to 12 hrs by Bright-Glo luciferase reporter gene assay; type: cell-based; conditions: hek293, 10 µM; in short: as §1
5HT2B receptor = 5HT2B receptor (Homo sapiens, UniProt P41595); assay: Positive allosteric modulation of 5HT2B receptor (unknown origin) expressed in HEK293 cells co-expressing NFAT-RE assessed as increase in serotonin-induced reponse at 1 uM after 6 to 12 hrs by Bright-Glo luciferase reporter gene assay relative to serotonin; type: cell-based; conditions: HEK293 cells expressing 5HT2B receptor and NFAT-RE reporter; in short: as §1
[6] = target: T2, 5-hydroxytryptamine receptor 2A; assay: Agonist activity at 5HT2A receptor (unknown origin) expressed in HEK293 cells co-expressing NFAT-RE after 6 to 12 hrs by Bright-Glo luciferase reporter gene assay; type: cell-based
In short: (§2)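 HEK293T cells transiently co-transfected (PEI) with 0.1 µg/well receptor plasmid (5-HT2A, 5-HT2B or 5-HT2C) plus 0.1 µg/well NFAT-RE luciferase reporter, plated 50,000 cells/well 24 h before treatment. Compounds tested in triplicate from 10 µM down to 0.01 nM in HBSS/20 mM HEPES pH 7.4, incubated 6-12 h. Luminescence read within 5 min of Bright-Glo (1 mg/ml final). RLU fitted by non-linear regression; 5-HT Emax set to 100%.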

[7] = target: T1, 5-hydroxytryptamine receptor 2C (Homo sapiens); assay: Agonist activity at 5HT2C receptor (unknown origin) expressed in HEK293 cells co-expressing NFAT-RE after 6 to 12 hrs by Bright-Glo luciferase reporter gene assay; type: cell-based; in short: as §2
5HT2A receptor = 5HT2A receptor (Homo sapiens, UniProt P28223); assay: Positive allosteric modulation of 5HT2A receptor (unknown origin) expressed in HEK293 cells co-expressing NFAT-RE assessed as increase in serotonin-induced reponse at 1 uM after 6 to 12 hrs by Bright-Glo luciferase reporter gene assay relative to serotonin; type: cell-based; conditions: HEK293 cells expressing 5HT2A receptor and NFAT-RE reporter; in short: as §1
[8] = target: T4, 5-hydroxytryptamine receptor 2C (Homo sapiens, UniProt P28335); assay: Positive allosteric modulation of 5HT2C receptor (unknown origin) expressed in HEK293 cells co-expressing NFAT-RE assessed as increase in serotonin-induced reponse after 6 to 12 hrs by Bright-Glo luciferase reporter gene assay; type: cell-based; in short: as §1
T4 sequence (P28335 whole entry): T1 sequence (whole entry)

[9] = target: T1, 5-hydroxytryptamine receptor 2C (Homo sapiens); assay: Positive allosteric modulation of 5HT2C receptor (unknown origin) expressed in HEK293 cells co-expressing NFAT-RE assessed as increase in serotonin-induced reponse at 1 uM after 6 to 12 hrs by Bright-Glo luciferase reporter gene assay relative to serotonin; type: cell-based; in short: as §1
[10] = target: T3, 5-hydroxytryptamine receptor 2B; assay: Agonist activity at 5HT2B receptor (unknown origin) expressed in HEK293 cells co-expressing NFAT-RE after 6 to 12 hrs by Bright-Glo luciferase reporter gene assay; type: cell-based; in short: as §2
Rattus norvegicus = assay: Induction of anorexia in Sprague-Dawley rat assessed as suppression of food intake at 2 pmol, icv measured after 3 to 6 hrs; type: functional, organism-based
In short: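 Adult SD rats (150-200 g) on a 12 h light/dark cycle at 22 °C, cannulated in the right ventricle. Rats were fasted 4 h with free access to water, then dosed i.c.v. with 2 pmol/rat (2 µL) in aCSF vehicle; lorcaserin 2 pmol/rat served as positive control. Weighed pellets were given 10 min later, and remaining food plus spillage was weighed at 3, 6 and 24 h; n=4.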

T3 sequence (P41595 whole entry): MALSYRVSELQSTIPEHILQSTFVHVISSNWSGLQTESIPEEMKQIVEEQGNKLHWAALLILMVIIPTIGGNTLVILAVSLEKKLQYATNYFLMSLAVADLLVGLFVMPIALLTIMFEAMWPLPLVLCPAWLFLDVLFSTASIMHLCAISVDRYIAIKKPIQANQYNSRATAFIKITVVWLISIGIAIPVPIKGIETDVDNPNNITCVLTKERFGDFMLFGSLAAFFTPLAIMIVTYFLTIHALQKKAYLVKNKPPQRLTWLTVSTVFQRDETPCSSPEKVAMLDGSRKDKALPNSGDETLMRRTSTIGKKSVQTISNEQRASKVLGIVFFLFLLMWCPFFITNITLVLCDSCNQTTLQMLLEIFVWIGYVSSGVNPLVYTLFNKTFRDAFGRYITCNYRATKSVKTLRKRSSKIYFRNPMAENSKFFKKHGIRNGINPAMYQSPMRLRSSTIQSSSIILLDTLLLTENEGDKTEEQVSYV
T2 sequence (P28223 whole entry): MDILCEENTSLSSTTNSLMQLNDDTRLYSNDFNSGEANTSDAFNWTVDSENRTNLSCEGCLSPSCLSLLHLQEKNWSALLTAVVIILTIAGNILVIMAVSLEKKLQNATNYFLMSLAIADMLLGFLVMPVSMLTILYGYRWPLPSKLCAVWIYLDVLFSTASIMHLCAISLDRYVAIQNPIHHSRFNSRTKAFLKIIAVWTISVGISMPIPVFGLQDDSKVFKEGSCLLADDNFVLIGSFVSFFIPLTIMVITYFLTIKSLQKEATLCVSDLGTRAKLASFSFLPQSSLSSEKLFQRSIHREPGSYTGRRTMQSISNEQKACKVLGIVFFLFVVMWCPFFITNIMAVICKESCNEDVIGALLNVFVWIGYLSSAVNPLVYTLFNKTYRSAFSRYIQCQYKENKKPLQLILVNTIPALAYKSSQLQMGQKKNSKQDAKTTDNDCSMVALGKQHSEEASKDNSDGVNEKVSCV
Sequence of 5HT2B receptor (P41595 whole entry): as the sequence (P41595 whole entry) above
Sequence of 5HT2A receptor (P28223 whole entry): as the sequence (P28223 whole entry) above

O=C(c1ccc(N2CCN(Cc3ccc4c(c3)OCO4)CC2)cc1)C1CC1
Activity [1]: inactive
Activity [2]: inactive

O=C(c1ccc(N2CCN(C(c3ccccc3)c3ccccc3)CC2)cc1)C1CC1
Activity [1]: inactive
Activity [2]: inactive

Cc1cccc2sc(Nc3ccc(C(=O)C4CC4)cc3)nc12
Activity [1]: inactive
Activity [2]: inactive

O=C(c1ccc(Nc2nc3ccccc3s2)cc1)C1CC1
Activity [1]: inactive
Activity [2]: inactive

Nc1cccc2ncn(-c3ccc(C(=O)C4CC4)cc3)c12
Activity [1]: inactive
Activity [2]: inactive

CCOc1ccc2nc(Nc3ccc(C(=O)C4CC4)cc3)sc2c1
Activity [1]: inactive
Activity [2]: inactive

Nc1ncnc2c1ncn2-c1ccc(C(=O)C2CC2)cc1
Activity [1]: inactive
Activity [2]: inactive

O=C(c1ccc(Nc2nc3ccccc3[nH]2)cc1)C1CC1
Activity [1]: inactive
Activity [2]: inactive

Cc1nc2ccccc2n1-c1ccc(C(=O)C2CC2)cc1
Activity [1]: inactive
Activity [2]: inactive

O=S(=O)(NCc1cn(C(c2ccc(OCc3ccccc3)cc2)C2CC2)nn1)c1ccc(F)cc1 (stereo unspecified)
Activity [2]: inactive

OCCCCc1cn(C(c2ccc(OCc3ccccc3)cc2)C2CC2)nn1 (stereo unspecified)
Activity [2]: inactive

OC(c1ccc(-n2ccnc2)cc1)C1CC1 (stereo unspecified)
Activity [1]: inactive
Activity [2]: inactive

O=C(c1ccc(-n2cnc([N+](=O)[O-])c2)cc1)C1CC1
pEC50 [3]: 7.34
pEC50 [4]: 8.90
Activity [1]: Active
Activity [5]: Active
Emax at 1 µM (5HT2B receptor): 123%
Activity [6]: Not Active
Activity [7]: inactive
Emax at 1 µM (5HT2A receptor): 100%
pEC50 [8]: 8.38
Emax [9]: 140%
Activity [10]: Not Active
Activity [2]: inactive

OC(c1ccc(-n2cnc3c(NCc4ccccc4)ncnc32)cc1)C1CC1 (stereo unspecified)
Activity [1]: inactive
Activity [2]: inactive

COc1cc(C(=O)OCc2cn(C(c3ccc(OCc4ccccc4)cc3)C3CC3)nn2)cc(OC)c1OC (stereo unspecified)
Activity [2]: inactive

C=CCN1CCN(c2ccc(C(=O)C3CC3)cc2)CC1
Activity [1]: inactive
Activity [2]: inactive

O=[N+]([O-])c1cn(-c2ccc(C(O)C3CC3)cc2)cn1 (stereo unspecified)
Activity [1]: inactive
Activity [2]: inactive

OCc1cn(C(c2ccc(OCc3ccccc3)cc2)C2CC2)nn1 (stereo unspecified)
Activity [2]: inactive

O=C(c1ccc(NCCN2CCN(c3ccc(C(=O)C4CC4)cc3)CC2)cc1)C1CC1
Activity [2]: inactive

CCCCCc1cn(C(c2ccc(OCc3ccccc3)cc2)C2CC2)nn1 (stereo unspecified)
Activity [2]: inactive

O=C(c1ccc(-n2ccnc2)cc1)C1CC1
pEC50 [3]: 7.30
pEC50 [4]: 8.90
Activity [1]: Active
Activity [5]: Active
Emax at 1 µM (5HT2B receptor): 119%
Activity [6]: Not Active
Activity [7]: inactive
Emax at 1 µM (5HT2A receptor): 96%
pEC50 [8]: 8.37
Emax [9]: 143%
Activity [10]: Not Active
Activity [2]: inactive

Nc1ncnc2c1ncn2-c1ccc(C(O)C2CC2)cc1 (stereo unspecified)
Activity [1]: inactive
Activity [2]: inactive

O=C(c1ccc(Nc2nc3ccc(F)cc3s2)cc1)C1CC1
Activity [1]: inactive
Activity [2]: inactive

O=C(c1ccc(NCCCn2ccnc2)cc1)C1CC1
Activity [1]: inactive

OC(c1ccc(-n2cnc3ccccc32)cc1)C1CC1 (stereo unspecified)
Activity [1]: inactive
Activity [2]: inactive

O=C(c1ccc(-n2cnc3c(NCc4ccccc4)ncnc32)cc1)C1CC1
Activity [1]: inactive
Activity [2]: inactive

O=C(c1ccc(-n2cnc3ccccc32)cc1)C1CC1
Activity [1]: inactive
Activity [2]: inactive

Cc1ccc(S(=O)(=O)NCc2cn(C(c3ccc(OCc4ccccc4)cc3)C3CC3)nn2)cc1 (stereo unspecified)
Activity [2]: inactive

c1ccc(COc2ccc(C(C3CC3)n3cc(-c4ccccc4)nn3)cc2)cc1 (stereo unspecified)
Activity [2]: inactive

O=C(c1ccc(-n2nnc3ccccc32)cc1)C1CC1
Activity [1]: inactive
Activity [2]: inactive

O=C(c1ccc(OCc2ccccc2)cc1)C1CC1
Activity [2]: inactive

CC1(C)O[C@@H]2O[C@H]([C@H]3COC(C)(C)O3)[C@@H](OCc3cn(C(c4ccc(OCc5ccccc5)cc4)C4CC4)nn3)[C@H]2O1 (stereo partly specified)
Activity [2]: inactive

Cc1nc2ccccc2n1-c1ccc(C(O)C2CC2)cc1 (stereo unspecified)
Activity [1]: inactive
Activity [2]: inactive

C[C@H]1CNCCc2ccc(Cl)cc21
Activity (Rattus norvegicus): Active
